For orientation: EC50 means the concentration needed to bring the measured effect to its halfway point.

This passage reports Activity, EC50 and RBA results from ChEMBL document CHEMBL1142991, “Structure-activity relationship study to understand the estrogen receptor-dependent gene activation of aryl- and alkyl-substituted 1H-imidazoles” (J Med Chem, 2007).

In assay [1] the test system is MCF7-2A. Description: Activation of transcriptional activity at ERalpha expressed in MCF7-2a cells assessed as luciferase expression at 10 uM relative to estradiol. It is filed as functional, cell-based, Homo sapiens. The settings on record: for EC50: Homo sapiens, MCF7-2A, in the assay text read “relative to estradiol” for “at 10 uM relative to estradiol”. In a few lines:
(§1)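 Reporter cells: MCF-7-2a (stable ERE_wtcluc) kept one week in DMEM with L-glutamine, antibiotics, dextran/charcoal-treated BCS (50 mL/L); seeded ~2.2 × 10⁵ cells/mL in six-well plates, compound added after 24 h at 10^-5 to 10^-10 M, 50 h incubation; lysed, luciferase luminescence read 10 s, normalized to Bradford protein; expressed as % of 10^-8 M estradiol; triplicate, single experiment.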

Assay [2] relates to MCF7-2A. The experiment in a line: Activation of transcriptional activity at ERalpha expressed in MCF7-2a cells assessed as luciferase expression relative to estradiol. The class given is functional, cell-based. The settings on record: Homo sapiens. In a few lines: as §1
For assay [3], the target named is T1, Estrogen receptor (Bos taurus) (UniProt P49884).
T1 sequence (whole entry): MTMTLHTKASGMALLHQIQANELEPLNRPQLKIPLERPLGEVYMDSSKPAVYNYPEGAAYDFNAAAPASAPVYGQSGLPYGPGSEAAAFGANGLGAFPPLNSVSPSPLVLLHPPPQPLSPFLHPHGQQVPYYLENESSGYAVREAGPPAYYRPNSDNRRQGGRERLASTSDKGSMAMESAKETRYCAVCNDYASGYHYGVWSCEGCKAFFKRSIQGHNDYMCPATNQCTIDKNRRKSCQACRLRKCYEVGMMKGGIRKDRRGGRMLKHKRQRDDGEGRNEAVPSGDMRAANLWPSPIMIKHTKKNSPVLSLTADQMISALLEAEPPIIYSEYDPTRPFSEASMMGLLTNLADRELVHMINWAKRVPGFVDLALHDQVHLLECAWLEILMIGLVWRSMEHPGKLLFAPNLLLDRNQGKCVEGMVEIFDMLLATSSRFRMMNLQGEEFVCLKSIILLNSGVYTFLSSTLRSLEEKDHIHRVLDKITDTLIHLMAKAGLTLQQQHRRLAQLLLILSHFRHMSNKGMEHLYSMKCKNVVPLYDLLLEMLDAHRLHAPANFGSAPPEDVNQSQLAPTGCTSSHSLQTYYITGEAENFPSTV
Description: Displacement of [3H]estradiol from calf ER alpha after 16 hrs relative to estradiol. An outline of the steps: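 Calf uterine cytosol as receptor source, shaken with 17β-[³H]estradiol and competitor at 4 °C for 16 h; dextran-coated charcoal stop, centrifugation, supernatant radioactivity counted. Six competitor concentrations; % bound label plotted against log concentration, and the concentration giving 50% displacement taken for competitor and for unlabeled estradiol to give relative binding affinity.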

Assay [4] is filed under the species Homo sapiens. The experiment in a line: Decrease in COX activity.

Active and inactive are the calls of the source. The rule behind the calls is not given here.

Consider `Oc1ccc(-c2nc(-c3ccc(O)cc3Cl)c(-c3ccccc3)n2-c2ccc(O)cc2)cc1`, for which the Activity in assay [1] was found to be 40%.

For the compound `CCc1c(-c2ccc(O)cc2)nc(-c2ccc(O)cc2Cl)n1-c1ccc(O)cc1`, the EC50 in assay [2] was 480 nM. The compound further had an RBA in assay [3] of 0.19%.

Regarding `CCc1c(-c2ccc(O)cc2)nc(-c2ccc(O)cc2)n1-c1ccc(O)cc1`, in assay [1], the Activity was 140% and the EC50 amounted to 77 nM. The compound further returned an RBA in assay [3] of 0.11%.

As to `Cc1c(-c2ccc(O)cc2)nc(-c2ccc(O)cc2)n1-c1ccc(O)cc1`, in assay [1], the Activity worked out at 100% and the EC50 amounted to 140 nM.

On to `CCc1c(-c2ccc(O)cc2)nc(-c2ccccc2)n1-c1ccc(O)cc1`, for which the EC50 in assay [2] worked out at 61 nM. Moreover, in assay [1], the Activity is given as 90%.

In the case of `Oc1ccc(-c2cn(-c3ccc(O)cc3)c(-c3ccc(O)cc3Cl)n2)cc1`, the outcome in assay [4] was inactive.

For `Oc1ccc(-n2cc(-c3ccc(O)cc3Cl)nc2-c2ccc(O)cc2Cl)cc1`, the outcome in assay [4] was Active. In assay [3], this compound yielded an RBA of 0.09%.

As to `Oc1ccc(-c2nc(-c3ccc(O)cc3Cl)cn2-c2ccc(O)cc2)cc1`, in assay [4], the result was Active.

On to `Oc1ccc(-c2nc(-c3ccc(O)cc3)n(-c3ccc(O)cc3)c2-c2ccccc2)cc1`, for which, in assay [1], the Activity came to 100% and the EC50 stood at 350 nM.

For `CCc1c(-c2ccc(O)cc2)nc(-c2ccc(O)cc2)n1-c1ccccc1`, in assay [1], the Activity was 60%.

Compound `Cc1c(-c2ccc(O)cc2Cl)nc(-c2ccc(O)cc2Cl)n1-c1ccc(O)cc1` returned an RBA in assay [3] of 0.11%.

Regarding `Oc1ccc(-c2nc(-c3ccc(O)cc3Cl)n(-c3ccc(O)cc3)c2-c2ccccc2)cc1`, the Activity in assay [1] is given as 50%.
